High-throughput results (PubChem BioAssay)
SENP1 inh – blocks the human SENP1 SUMO protease catalytic domain; Q9P0U3; recombinant SENP1 catalytic domain, CyPet-SUMO1-YPet FRET cleavage; inhibition, % at 10 µM; 360,000 compounds, 0.21% hits; AID 624204;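 active = inhibition at least 30% at 10 µM, raw YFP signal under a set limit, fluorescence ratio 0.5 to 1.5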
Target sequence (Q9P0U3 419-644 limits assumed): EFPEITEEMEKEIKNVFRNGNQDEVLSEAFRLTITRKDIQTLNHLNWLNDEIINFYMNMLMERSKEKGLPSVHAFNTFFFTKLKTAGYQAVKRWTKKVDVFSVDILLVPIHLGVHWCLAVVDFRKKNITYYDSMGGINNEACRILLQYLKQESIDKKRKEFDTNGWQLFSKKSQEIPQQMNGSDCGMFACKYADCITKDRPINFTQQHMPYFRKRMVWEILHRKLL
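Controls: no-enzyme wells low, DMSO-plus-enzyme wells high control. Test system: human recombinant His6-tagged SENP1 catalytic domain enzyme. Reagent: SFCypet-SUMO1-SFYpet FRET protein substrate, 25 nM final. Doses: one dose per compound, 10 µM, 0.5% DMSO. Detection: FRET, CFP and YFP emission. Timing: 50 min reaction at room temperature.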
SENP8 block-1 – blocks human SENP8 cleavage of Nedd8 substrate. Q96LD8. recombinant SENP8, Nedd8 substrate fluorescence. inhibition, % at 20 µM. 360,000 compounds, 0.64% hits. AID 602440; in the data active = inhibition mostly above about 40%, no sharp cut-off; inactive = mostly below about 27%
Target sequence (Q96LD8 whole entry, looked up): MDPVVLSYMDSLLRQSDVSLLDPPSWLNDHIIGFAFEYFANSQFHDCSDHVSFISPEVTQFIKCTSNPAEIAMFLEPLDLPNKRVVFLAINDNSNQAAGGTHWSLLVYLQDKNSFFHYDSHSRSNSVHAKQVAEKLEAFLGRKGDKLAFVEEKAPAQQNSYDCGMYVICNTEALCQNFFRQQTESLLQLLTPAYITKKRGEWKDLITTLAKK
UCH37 inh – blocks the human deubiquitinase UCH37; inhibition, % (test concentration not listed); AID 588478; Q9Y5K5; purified proteasome/UCH37, Ub-AMC cleavage fluorescence; 330,000 compounds, 0.33% hits;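 active = mean inhibition over replicate wells above about 20%, limit read from the data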
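system = Proteasome-associated human UCH37 deubiquitinase | amount = 0.15 nM proteasome as dispensed | medium = pH 7.4 Tris-HCl (50 mM) with ovalbumin, ATP-MgCl2, DTT | incubation = 30 min preincubation with enzyme, 25 min cleavage at room temperature | detection = AMC fluorescence 355/460 nm | read-out basis = percent inhibition | controls = no-proteasome and no-compound wells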
SENP7 inh – inhibitors of human SENP7 protease | Q9BQF6 | recombinant SENP7, Z-RLRGG-aminoluciferin luminescence, 40 min | inhibition, % at 5 µM | 330,000 compounds, 1.5% hits;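 active = inhibition above about 50% at the single test dose, limit read from the data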
SENP8 block-2 – blocks the human protease SENP8 | purified SENP8, Z-RLRGG-aminoluciferin cleavage, luminescence | 330,000 compounds, 1.2% hits | Q96LD8 | inhibition, % at 10 µM | AID 2540; in the data active = inhibition above about 50%
SENP6 inh – SENP6 protease inhibition | 330,000 compounds, 1.8% hits | inhibition, % at 10 µM | AID 2599 | Recombinant SENP6 catalytic domain, aminoluciferin luminescence | Q9GZR1;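 active = inhibition above about 50% at the single tested dose, limit read from the data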
SENP8 conf – confirmation of human SENP8 protease inhibitors; Recombinant SENP8, Z-RLRGG-aminoluciferin luminescence, 60 min; shares compounds with SENP7 inh; inhibition, % at 12.5 µM; AID 488912; 6,200 compounds, 40% hits;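 active = mean inhibition across replicates above about 50%, limit read from the data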
SENP6 conf – human SENP6 inhibition, confirmed | recombinant SENP6, Z-RLRGG-aminoluciferin luminescence | 6,200 compounds, 58% hits | inhibition, % at 12.5 µM | shares compounds with SENP7 inh | AID 488915
SENP7 confirm – confirmation of human SENP7 protease inhibitors. 6,200 compounds, 69% hits. recombinant SENP7, Z-RLRGG-aminoluciferin luminescence, 40 min. shares compounds with SENP7 inh. inhibition, % at 12.5 µM
Casp3 select – selectivity test for SENP inhibitors: human caspase-3 inhibition; purified caspase-3, Z-DEVD-aminoluciferin luminescence, 60 min; AID 488918; shares compounds with SENP7 inh; 6,200 compounds, 60% hits; inhibition, % at 12.5 µM;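 active = mean inhibition above about 50%, limit read from the data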
Target sequence (P42574 28-227 limits assumed): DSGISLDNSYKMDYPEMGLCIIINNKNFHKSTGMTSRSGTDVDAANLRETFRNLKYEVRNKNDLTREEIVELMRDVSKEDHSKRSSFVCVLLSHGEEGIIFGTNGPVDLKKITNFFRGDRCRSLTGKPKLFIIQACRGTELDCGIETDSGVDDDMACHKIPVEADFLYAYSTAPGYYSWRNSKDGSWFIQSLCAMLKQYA
Luc interf – luminescence interference (SENP counter-screen). shares compounds with SENP7 inh. inhibition, % at 12.5 µM. 6,200 compounds, 39% hits. AID 488919. Pre-incubated SENP8/Z-RLRGG-aminoluciferin, luciferase luminescence interference;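 active = mean inhibition above about 50% when retested at one dose, limit read from the data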
Hits are given with their value; i = inactive; nt = no result given. The list is not random: actives were taken first. Their share in the collection is about 2.6%.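 The calls were made as follows, unless noted: active = mean inhibition above about 50% in the one-dose retest (limit read from the data); inactive = the rest.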

SMILES	SENP1 inh	SENP8 block-1	UCH37 inh	SENP7 inh	SENP8 block-2	SENP6 inh	SENP8 conf	SENP6 conf	SENP7 confirm	Casp3 select	Luc interf
COc1cccc(NC(=O)c2ccc(NCCCN3CC(C)CC(C)C3)c([N+](=O)[O-])c2)c1 (stereo not drawn)	i	i	i	nt	nt	nt	nt	nt	nt	nt	nt
Clc1ccc(C=NNc2ncnc3ccccc23)cc1Cl	nt	nt	i	nt	nt	nt	nt	nt	nt	nt	nt
O=C(NN=Cc1ccc(OCc2ccc(F)cc2)cc1)c1ccccc1	nt	nt	i	nt	nt	nt	nt	nt	nt	nt	nt
CCOc1ccc2nc(N3C(=O)CNC3=S)sc2c1	i	i	i	i	i	i	nt	nt	nt	nt	nt
CN1CCc2nc(SCC(=O)Nc3cccc(F)c3)c(C#N)c(-c3cccs3)c2C1	i	i	i	60	57	77	i	i	i	i	i
O=[N+]([O-])c1ccc(CSc2nc3ccccc3o2)cc1	i	i	i	i	i	52	53	54	66	i	i
COc1ccccc1N(C(C)=O)C1=C(Cl)C(=O)c2ccccc2C1=O	i	i	nt	nt	nt	nt	nt	nt	nt	nt	nt
O=C(Nc1nc2ccccc2[nH]1)Nc1ccccc1F	i	i	i	i	i	59.8	i	53.8	i	i	i
COc1ccc(NC(=O)Nc2ccccc2SC)cc1	i	i	i	97.6	92.0	95.7	95.1	95.7	100.6	95.6	i
CC(=O)Oc1ccccc1-c1nc(/C=C/c2ccccc2)no1	i	i	i	70.2	i	61.2	i	i	i	i	i
COC(=O)c1sc(NC(=O)c2oc3ccccc3c2C)nc1C	i	i	i	i	i	i	nt	nt	nt	nt	nt
O=C(Cc1cccc(F)c1)Nc1ccc2c(c1)CCC2	i	i	i	i	i	i	nt	nt	nt	nt	nt
O=S(=O)(CCc1ccccc1)N=Cc1cccs1	nt	nt	i	nt	nt	nt	nt	nt	nt	nt	nt
Cc1cccc(C)c1-n1c(C)cc(C=NNc2ccc([N+](=O)[O-])cn2)c1C	nt	nt	i	nt	nt	nt	nt	nt	nt	nt	nt
CN(C)c1cc(N/N=C/c2ccccc2C(F)(F)F)nc(N(C)C)n1	i	i	nt	i	i	55.2	i	i	i	i	i
O=C(NC(=S)Nc1cccnc1Cl)c1ccc(Cl)cc1	i	i	i	i	i	67	i	i	i	i	53
CC(=NNS(=O)(=O)c1ccc(C)cc1)c1c[nH]c2ccccc12	nt	nt	i	nt	nt	nt	nt	nt	nt	nt	nt
N/C(=N\OC(=O)c1ccc(Cl)cc1)c1ccccn1	i	i	i	99	97	94	88	99	103	98	79
COc1cc(C=Nn2nnnc2N)cc(Cl)c1OC	nt	nt	i	nt	nt	nt	nt	nt	nt	nt	nt
O=C(C1CC1)N1CCC(c2nc(-c3ccc(S(=O)(=O)N4CCCC4)cc3)no2)CC1	i	i	i	83.6	i	i	i	i	i	i	i
Cn1cccc1/C=C1\Cc2ccccc2C1=O	i	i	i	92.9	91.9	i	66.5	91.0	99.2	92.7	i
Cc1ccc2nc(-c3ccccc3)cn2c1	i	i	i	99	95	99	99	100	103	99	98
Cc1cccc(C(=O)Nc2cccc(C(=O)NN=Cc3ccc4c(c3)OCO4)c2)c1	nt	nt	i	nt	nt	nt	nt	nt	nt	nt	nt
Cc1c(C(=O)Nc2ccc(Nc3ccccc3)cc2)cccc1[N+](=O)[O-]	i	i	i	i	i	i	nt	nt	nt	nt	nt
CCOC(=O)c1[nH]c2ccc(C)cc2c1N	i	i	i	i	i	50.0	53.9	54.0	88.5	81.8	72.2
SMILES	SENP1 inh	SENP8 block-1	UCH37 inh	SENP7 inh	SENP8 block-2	SENP6 inh	SENP8 conf	SENP6 conf	SENP7 confirm	Casp3 select	Luc interf
N#Cc1c(N=Cc2cc(Br)cs2)sc2c1CCC2	nt	nt	i	nt	nt	nt	nt	nt	nt	nt	nt
Cc1ccc(C(=O)Nc2ccc3c(c2)CCC3)cc1	i	i	i	91	81	88	88	89	98	87	86
Cc1cccc(-c2n[nH]c(=S)n2N=Cc2cccs2)c1	nt	nt	i	nt	nt	nt	nt	nt	nt	nt	nt
O=C(OCc1ccc(Cl)c(Cl)c1)c1ccccn1	i	i	i	69	51	80	71	69	90	71	73
CCC(C)c1ccc(NC(=O)c2ccco2)cc1 (stereo not drawn)	i	i	i	73.9	69.9	84.7	78.8	77.7	94.1	70.9	67.1
CC(=O)N1CCN(c2ccc(NC(=S)NC(=O)/C=C/c3ccccc3)cc2)CC1	nt	nt	i	i	i	i	nt	nt	nt	nt	nt
O=C(CNc1cccc2ccccc12)N/N=C/c1ccc([N+](=O)[O-])cc1	i	i	nt	i	i	74	i	i	i	i	i
Cc1nc(Nc2ccccc2)sc1C(=O)Nc1ccccc1	i	i	i	i	i	i	nt	nt	nt	nt	nt
COC(=O)c1ccc(N/C=C/C(=O)c2ccccc2)cc1	i	i	i	95.8	75.0	89.5	i	i	i	i	i
COc1ccc(Cn2c(O)c(C=Nc3ccc(O)cc3)c3ccccc3c2=O)cc1	i	i	i	i	i	67	i	i	i	i	i
CCn1c(/C=C/c2ccc(O)c(O)c2)nc2ccccc2c1=O	i	i	i	i	i	i	nt	nt	nt	nt	nt
CCOC(=O)Nc1ccc2nc(N3CCCCCC3)sc2c1	i	i	i	i	i	58.0	i	i	68.9	i	i
CN(C)c1ccc(N/C=C/C(=O)c2ccc(F)cc2)cc1	66.7	i	i	99.9	94.1	98.4	i	61.4	i	71.2	i
Cc1cc(/C(N)=N/OC(=O)c2ccc(Cl)cc2)no1	i	i	i	94	80	85	i	86	97	92	i
CC(=NNC(=O)c1cc2c(s1)CCC(C)C2)c1cccnc1 (stereo not drawn)	nt	nt	i	nt	nt	nt	nt	nt	nt	nt	nt
O=C(OCc1nc2ccccc2s1)c1ccccc1O	i	i	i	86	85	92	89	90	98	83	74
Cc1ccc(-n2c(-c3ccncc3)nnc2-c2ccco2)cc1	i	i	i	i	i	i	nt	nt	nt	nt	nt
